Laboratory results: ChEMBL document CHEMBL3822403, “Discovery, Optimization, and Biological Evaluation of Sulfonamidoacetamides as an Inducer of Axon Regeneration” (J Med Chem, 2016)
Activity calls are given as the source filed them. No cut-off for these calls is given here.

What was measured:
[1] = system: P19; experiment: Induction of neurite outgrowth in mouse P19 cells transfected with neuroD2 at 10 uM after 48 hrs by DAPI staining based confocal fluorescence image analyzer relative to control; format: functional
Procedure, shortened: (§1)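 P19 cells transfected with NeuroD2 cDNA, replated 12 h later at 8,000 cells/well in MEM, 5% FBS, 1 mM pyruvate, 2 mM glutamate; after 24 h compound exposure 48 h. βIII tubulin immunofluorescence with DAPI, four fields/well imaged at 10x, neurite outgrowth relative to DMSO-treated cells.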

[2] = system: Cerebral cortex neuron; experiment: Induction of neurite outgrowth in Sprague-Dawley rat primary cortical neurons at 1 to 10 uM after 48 hrs by DAPI staining based confocal fluorescence image analyzer; format: functional, cell-based
Procedure, shortened: (§2)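 E18 Sprague-Dawley rat hippocampus and cortex dissociated separately, seeded at 2,000 cells/well in Neurobasal/B27 with 2 mM glutamate; after 24 h treated 48 h. Fixed, stained anti-βIII tubulin with DAPI nuclei; four fields per well imaged at 10x, neurite total length per neuron; mean ± SD, n=3.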

[3] = system: Hippocampal neurone; experiment: Induction of neurite outgrowth in Sprague-Dawley rat primary hippocampal neurons after 48 hrs by DAPI staining based confocal fluorescence image analyzer; format: functional; procedure, shortened: as §2
[4] = Metabolic stability in mouse liver S9 fraction assessed as compound remaining after 30 mins; format: ADME, subcellular; conditions: read-out: Stability
[5] = system: Rattus norvegicus; experiment: Induction of axonal outgrowth of RGC in Sprague-Dawley rat optic nerve injury model assessed as regeneration of 500 to 1500 um crushed optic nerves at 0.22 ug/eye administered intravitreously once in 4 days for 3 weeks by measuring optic nerve injury by GAP-43 expression based microscopy (reference value: 0.22 +/- 0.081); format: functional
[6] = system: P19; experiment: Induction of neurite outgrowth in mouse P19 cells transfected with neuroD2 at 10 to 20 uM after 48 hrs by DAPI staining based confocal fluorescence image analyzer relative to control; format: functional; procedure, shortened: as §1
[7] = system: P19; experiment: Induction of neurite outgrowth in mouse P19 cells transfected with neuroD2 <1 uM after 48 hrs by DAPI staining based confocal fluorescence image analyzer relative to control; format: functional, cell-based; procedure, shortened: as §1

| remaining at 0.5 h [4] | SMILES | fold change (FC) [1] | Activity [2] | Activity [3] | Activity [5] | fold change (FC) [6] | Activity [7] |
| --- | --- | --- | --- | --- | --- | --- | --- |
| – | CCOc1ccccc1NC(=O)CN(c1ccccc1F)S(=O)(=O)c1ccc(C)cc1 | 2.9 | Active | Active | – | – | – |
| – | COc1ccc(OC)c(NC(=O)CN(Cc2ccc(C)cc2)c2ccccc2OC)c1 | – | – | Active | – | – | – |
| – | COc1ccc(OC)c(NC(=O)CN(c2ccccc2OC)S(=O)(=O)c2ccc(Br)cc2)c1 | 5 | Active | Active | – | – | – |
| – | CCOc1ccccc1NC(=O)CN(c1cccc(OC)c1)S(=O)(=O)c1ccc(C)cc1 | 3.1 | Active | Active | – | – | – |
| – | COc1ccccc1N(CC(=O)Nc1ccccc1F)S(=O)(=O)c1ccc(C)cc1 | 2.1 | Active | Active | – | – | – |
| – | COc1ccccc1N(CC(=O)Nc1cccnc1OC(C)C)S(=O)(=O)c1ccc(C)cc1 | 2.3 | Active | Active | – | – | – |
| 0.3% | COC(=O)c1ccccc1NC(=O)CN(c1ccccc1OC)S(=O)(=O)c1ccc(C)cc1 | 3 | Active | Active | – | – | – |
| 97.7% | CC(=O)Nc1ccc(O)cc1 [ACETAMINOPHEN] | – | – | – | – | – | – |
| 61.2% | COc1ccncc1NC(=O)CN(c1ccccc1OC)S(=O)(=O)c1ccc(C)cc1 | 4.2 | Active | Active | 0.7 | – | – |
| – | CCOc1ccccc1NC(=O)CN(c1ccccc1C)S(=O)(=O)c1ccc(C)cc1 | 2.6 | Active | Active | – | – | – |
| – | COc1ccccc1N(CC(=O)Nc1ccccc1Br)S(=O)(=O)c1ccc(C)cc1 | 2.1 | Active | Active | – | – | – |
| – | CCc1ccccc1NC(=O)CN(c1ccccc1OC)S(=O)(=O)c1ccc(C)cc1 | 0.8 | – | Active | – | – | – |
| – | COc1cccc(NC(=O)CN(c2ccccc2OC)S(=O)(=O)c2ccc(C)cc2)c1 | 1.8 | Active | Active | – | – | – |
| – | COc1ccccc1N(CC(=O)Nc1nccs1)S(=O)(=O)c1ccc(C)cc1 | – | – | Active | – | – | – |
| – | CCOc1ncccc1NC(=O)CN(c1ccccc1OC)S(=O)(=O)c1ccc(C)cc1 | 2.1 | Active | Active | – | – | – |
| 0.7% | CCOc1ccccc1NC(=O)CN(c1ccccc1OC)S(=O)(=O)c1ccc(C)cc1 | – | Active | Active | – | 3.2 | inactive |
| – | CCOc1ccccc1NC(=O)CN(c1ccccc1Cl)S(=O)(=O)c1ccc(C)cc1 | 2.6 | Active | Active | – | – | – |
| – | COc1ccncc1NC(=O)CN(c1ccccc1OC)S(=O)(=O)c1ccc(SC)cc1 | 3.9 | Active | Active | – | – | – |

| remaining at 0.5 h [4] | SMILES | fold change (FC) [1] | Activity [2] | Activity [3] | Activity [5] | fold change (FC) [6] | Activity [7] |
| --- | --- | --- | --- | --- | --- | --- | --- |
| 23.1% | COc1ccc(CCN(C)CCCC(C#N)(c2ccc(OC)c(OC)c2)C(C)C)cc1OC (stereo not drawn) [VERAPAMIL] | – | – | – | – | – | – |
| – | COc1ccc(OC)c(NC(=O)CN(c2ccccc2OC)S(=O)(=O)c2ccc(SC)cc2)c1 | 3.2 | Active | Active | – | – | – |
| – | COc1ccccc1N(CC(=O)Nc1ncc[nH]1)S(=O)(=O)c1ccc(C)cc1 | – | – | Active | – | – | – |
| – | COc1ccncc1NC(=O)CN(c1ccccc1OC)S(=O)(=O)c1ccc(Br)cc1 | 3.7 | Active | Active | – | – | – |
| 0.4% | COc1ccc(NC(=O)CN(c2ccccc2OC)S(=O)(=O)c2ccc(Cl)cc2)c(OC)c1 | 4.2 | Active | Active | – | – | – |
| – | CCOc1ccccc1CNC(=O)CN(c1ccccc1OC)S(=O)(=O)c1ccc(C)cc1 | – | – | Active | – | – | – |
| – | COc1ccccc1N(CC(=O)Nc1ccc2ncccc2c1)S(=O)(=O)c1ccc(C)cc1 | 1 | Active | Active | – | – | – |
| – | COc1ccccc1N(CC(=O)Nc1ncccc1OC)S(=O)(=O)c1ccc(C)cc1 | 1.6 | Active | Active | – | – | – |
| – | COc1ccc(OC)c(NC(=O)CN(C(=O)c2ccc(Cl)cc2)c2ccccc2OC)c1 | 1 | – | Active | – | – | – |
| – | CCOc1ccccc1NC(=O)CN(c1ccccc1)S(=O)(=O)c1ccc(C)cc1 | 2.5 | Active | Active | – | – | – |
| – | COc1ccccc1N(CC(=O)Nc1cccnc1OC)S(=O)(=O)c1ccc(C)cc1 | 2.8 | Active | Active | – | – | – |
| – | COc1ccc(NC(=O)CN(c2ccccc2OC)S(=O)(=O)c2ccc(C)cc2)c(OC)c1 | 2.7 | Active | Active | – | – | – |
| – | COc1ccc(OC)c(NC(=O)CN(c2ccccc2OC)S(=O)(=O)c2ccc(F)cc2)c1 | 2.5 | Active | Active | – | – | – |
| – | COc1ccccc1N(CC(=O)Nc1ccccc1)S(=O)(=O)c1ccc(C)cc1 | 2 | Active | Active | – | – | – |
| – | COc1ccccc1N(CC(=O)Nc1cnc2ccccc2c1)S(=O)(=O)c1ccc(C)cc1 | 3.6 | Active | Active | – | – | – |
| – | COc1ccccc1N(CC(=O)Nc1cccc2ncccc12)S(=O)(=O)c1ccc(C)cc1 | 1.3 | Active | Active | – | – | – |
| 0.4% | COc1ccc(S(=O)(=O)N(CC(=O)Nc2cc(OC)ccc2OC)c2ccccc2OC)cc1 | 2.3 | Active | Active | – | – | – |
